For data set [1], the target named is Voltage-dependent T-type calcium channel subunit alpha-1G (Homo sapiens, UniProt O43497). As to the kind of experiment: Inhibition of T-type calcium channel Cav3.1 expressed in HEK293 cells co-expressing alpha1G subunit and Kir2.1 potassium channel by patch-clamp assay. The class given is cell-based. An outline of the steps:
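Cells were HEK293 stably co-expressing Cav3.1 (α1G) and Kir2.1. Single-cell patch-clamp recording measured % inhibition of Ca2+ current at set compound concentrations, giving IC50 values. This was a secondary screen of compounds selected from a primary FDSS6000 fluorescence high-throughput assay.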
A general note: In patch-clamp work, channel activity is measured electrically.

For another data set, the species on record is Homo sapiens. As to the kind of experiment: Selectivity index, ratio of IC50 for N-type calcium channel to IC50 for T-type calcium channel Cav3.1.
Data set [2] in a line: Cytotoxicity against HEK293 cells by MTT assay. The class given is cell-based. The settings on record: human. The gist of the method:
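MTT viability read-out. Negative control was 0.1% DMSO and positive control was H2O2.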
Background: Tetrazolium assays rely on reduction of a dye to a coloured formazan, in cell work by metabolically active cells.

Data set [3] can be described thus: Inhibition of N-type calcium channel activity. Further details: species or system Homo sapiens.

Drawing on ChEMBL document CHEMBL1138411, “Design, synthesis, and biological evaluation of 1,3-dioxoisoindoline-5-carboxamide derivatives as T-type calcium channel blockers” (Bioorg Med Chem Lett, 2007), this text covers IC50, Ratio IC50 and CC50 for twelve compounds.

Bounds are passed on as bounds.

Sequence of Voltage-dependent T-type calcium channel subunit alpha-1G (O43497 whole entry): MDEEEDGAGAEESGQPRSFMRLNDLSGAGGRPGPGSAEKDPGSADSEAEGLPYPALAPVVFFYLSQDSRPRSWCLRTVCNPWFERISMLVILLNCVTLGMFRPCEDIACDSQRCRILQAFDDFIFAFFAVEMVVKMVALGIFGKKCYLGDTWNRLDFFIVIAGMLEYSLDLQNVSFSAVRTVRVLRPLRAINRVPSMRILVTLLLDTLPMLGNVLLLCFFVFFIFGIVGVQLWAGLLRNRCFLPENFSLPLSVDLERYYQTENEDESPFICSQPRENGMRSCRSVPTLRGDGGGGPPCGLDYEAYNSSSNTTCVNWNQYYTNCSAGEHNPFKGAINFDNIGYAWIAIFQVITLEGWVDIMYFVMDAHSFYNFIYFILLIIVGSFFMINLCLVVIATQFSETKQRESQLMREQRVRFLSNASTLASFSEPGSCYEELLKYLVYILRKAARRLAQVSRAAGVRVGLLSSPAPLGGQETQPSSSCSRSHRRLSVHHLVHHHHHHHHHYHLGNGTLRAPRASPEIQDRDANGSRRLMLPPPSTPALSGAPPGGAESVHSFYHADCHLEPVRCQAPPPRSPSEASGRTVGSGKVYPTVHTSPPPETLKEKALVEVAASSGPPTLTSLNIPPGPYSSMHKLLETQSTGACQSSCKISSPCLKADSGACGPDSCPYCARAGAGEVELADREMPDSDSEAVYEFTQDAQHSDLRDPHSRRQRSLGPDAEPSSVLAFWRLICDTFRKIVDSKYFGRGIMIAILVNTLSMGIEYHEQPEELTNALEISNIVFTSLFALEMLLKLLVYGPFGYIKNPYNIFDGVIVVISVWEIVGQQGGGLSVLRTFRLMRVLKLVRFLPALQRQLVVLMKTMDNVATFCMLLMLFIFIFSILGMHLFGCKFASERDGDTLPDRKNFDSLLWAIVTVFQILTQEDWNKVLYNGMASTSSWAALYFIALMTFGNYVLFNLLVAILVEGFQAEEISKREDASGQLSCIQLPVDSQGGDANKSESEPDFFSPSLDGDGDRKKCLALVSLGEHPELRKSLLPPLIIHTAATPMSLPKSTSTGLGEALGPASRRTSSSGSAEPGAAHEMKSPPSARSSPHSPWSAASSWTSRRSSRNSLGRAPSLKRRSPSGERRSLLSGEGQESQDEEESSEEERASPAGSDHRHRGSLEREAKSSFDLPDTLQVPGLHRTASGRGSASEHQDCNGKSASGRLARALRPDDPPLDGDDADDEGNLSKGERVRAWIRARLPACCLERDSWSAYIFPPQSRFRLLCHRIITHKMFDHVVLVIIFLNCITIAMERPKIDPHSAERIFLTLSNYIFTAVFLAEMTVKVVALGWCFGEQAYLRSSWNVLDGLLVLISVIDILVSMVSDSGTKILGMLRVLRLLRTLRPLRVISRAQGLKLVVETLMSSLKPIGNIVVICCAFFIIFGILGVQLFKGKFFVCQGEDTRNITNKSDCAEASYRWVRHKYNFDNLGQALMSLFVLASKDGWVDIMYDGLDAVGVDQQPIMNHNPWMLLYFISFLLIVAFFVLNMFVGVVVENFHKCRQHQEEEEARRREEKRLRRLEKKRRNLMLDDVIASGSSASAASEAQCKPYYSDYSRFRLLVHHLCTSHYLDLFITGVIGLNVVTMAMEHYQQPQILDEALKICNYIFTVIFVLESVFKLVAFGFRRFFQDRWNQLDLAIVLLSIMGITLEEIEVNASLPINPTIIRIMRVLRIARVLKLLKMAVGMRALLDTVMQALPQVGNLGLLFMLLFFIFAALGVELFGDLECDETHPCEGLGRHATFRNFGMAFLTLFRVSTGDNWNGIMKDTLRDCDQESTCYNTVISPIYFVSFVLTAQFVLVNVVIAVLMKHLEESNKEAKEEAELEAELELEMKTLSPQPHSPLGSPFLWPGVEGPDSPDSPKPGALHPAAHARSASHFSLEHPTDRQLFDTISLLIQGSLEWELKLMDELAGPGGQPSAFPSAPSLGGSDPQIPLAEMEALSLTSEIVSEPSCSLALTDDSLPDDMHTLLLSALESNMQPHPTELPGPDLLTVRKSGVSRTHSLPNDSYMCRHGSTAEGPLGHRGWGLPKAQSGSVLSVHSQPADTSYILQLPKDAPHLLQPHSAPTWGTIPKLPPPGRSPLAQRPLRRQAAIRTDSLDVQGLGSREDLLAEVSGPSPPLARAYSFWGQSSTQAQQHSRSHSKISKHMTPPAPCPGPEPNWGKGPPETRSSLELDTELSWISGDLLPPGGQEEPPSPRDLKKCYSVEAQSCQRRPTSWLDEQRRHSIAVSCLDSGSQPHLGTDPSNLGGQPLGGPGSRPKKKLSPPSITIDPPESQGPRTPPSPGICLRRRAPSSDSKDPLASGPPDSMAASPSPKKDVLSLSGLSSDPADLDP

For the compound `O=C(NCCN1CCCCC1)c1ccc2c(c1)C(=O)N(Cc1ccccc1Cl)C2=O`, the IC50 in data set [1] is 5.82 µM.
Regarding `Cc1ccc(CN2C(=O)c3ccc(C(=O)NCCCN4CCCCC4C)cc3C2=O)cc1` (stereo unspecified), in data set [1], the IC50 was 3.53 µM.
The same measure, in the same setting: for `O=C(NCCN1CCCCC1)c1ccc2c(c1)C(=O)N(Cc1ccccc1)C2=O` the value was 22.8 µM.
Regarding `O=C(NCCN1CCCCC1)c1ccc2c(c1)C(=O)N(Cc1ccc(F)cc1)C2=O`, in data set [1], the IC50 stood at 8.88 µM.
As to `Cc1ccc(CN2C(=O)c3ccc(C(=O)NCCN4CCCCC4)cc3C2=O)cc1`, the IC50 in data set [1] was 5.82 µM.
Consider `COc1ccc(CN2C(=O)c3ccc(C(=O)NCCN4CCCCC4)cc3C2=O)cc1`, for which the IC50 in data set [1] came to 5.25 µM.
Regarding `CC1CCCCN1CCCNC(=O)c1ccc2c(c1)C(=O)N(Cc1ccc(Cl)cc1)C2=O` (stereo unspecified), the Ratio IC50 in the data set filed under Homo sapiens is 59. For the same compound, the CC50 in data set [2] is more than 100 µM. The IC50 in data set [3] worked out at 54.7 µM.
As to `O=C(NCCN1CCCCC1)c1ccc2c(c1)C(=O)N(Cc1cccc(Cl)c1)C2=O`, the IC50 in data set [1] is 4.09 µM.
As to `O=C(NCCCN1CCCC1)c1ccc2c(c1)C(=O)N(Cc1ccc(Cl)cc1)C2=O`, the IC50 in data set [1] stood at 1.62 µM.
Regarding `O=C(NCCN1CCCCC1)c1ccc2c(c1)C(=O)N(Cc1ccccc1F)C2=O`, the IC50 in data set [1] was 14.9 µM.
With `COc1cccc(CN2C(=O)c3ccc(C(=O)NCCN4CCCCC4)cc3C2=O)c1`, the IC50 in data set [1] was 14.1 µM.
For the compound `O=C(NCCN1CCCCC1)c1ccc2c(c1)C(=O)N(Cc1ccc(Cl)cc1)C2=O`, the Ratio IC50 in the data set filed under Homo sapiens stood at 35. Also, in data set [2], the CC50 is more than 100 µM. In data set [3], the IC50 is 33.4 µM.

In general, IC50 refers to the concentration at which inhibition is half-maximal. In general, CC50 refers to the concentration that lowers cell viability or growth by half. Low readings indicate harm at low concentration, high ones better tolerance by the cells.
